Active and inactive are the calls of the source. No cut-off for these calls is given here.

Series [1] concerns the target T1, Cruzipain (Trypanosoma cruzi, UniProt P25779). Description: Inhibition of Trypanosoma cruzi cruzain after 15 mins. The procedure, abridged: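 Cruzain at 1.5 nM final in 100 mM acetate pH 5.5, 5 mM DTT, 0.01% Triton X-100; compounds as serial 2-fold dilutions pin-transferred in DMSO. 15 min room-temperature preincubation, then Z-FR-AMC 2 μM final. Kinetic fluorescence read at ex 340/em 450 nm. Percent inhibition from the first 60 s signal change versus no-enzyme and uninhibited controls (48 wells each).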

Series [2] relates to Trypanosoma cruzi. Description: Antitrypanosomal activity against Trypanosoma cruzi Y trypomastigotes infected in mouse J774 cells at 10 uM after 27 days medium replaced every 48 hrs. Format: functional, organism-based. The procedure, abridged:
(§1)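 Irradiated (1000 rad) J774 macrophages plated overnight, infected 2 h with Y strain trypomastigotes, parasites removed, then cultured in RPMI-1640 with compound (n = 3); untreated infected and 10 μM K777 controls per experiment. Medium replaced every 48 h over 27 days; daily phase-contrast microscopy (400×) for free trypomastigotes and host toxicity; cultures kept 14 further days to confirm cure.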

The target in series [3] is T1, Cruzipain. Description: Inhibition of recombinant Trypanosoma cruzi cruzain after 5 mins by spectrofluorimetric analysis. Summed up: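 Recombinant cruzain at 4 nM (activated procruzain, anion-exchange purified) in 100 mM sodium acetate pH 5.5, 5 mM DTT, 0.001% Triton X-100. Preincubated 5 min at room temperature with compound in DMSO, then Z-Phe-Arg-AMC 10 μM. Fluorescence rate read at ex 355/em 460 nm; DMSO controls; IC50 by curve fitting.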

Series [4] can be described thus: Inhibition of recombinant Trypanosoma brucei rhodesain after 5 mins by spectrofluorimetric analysis. Summed up:
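Recombinant rhodesain, 4 nM, preincubated 5 min at room temperature with compound (DMSO) in 100 mM sodium acetate pH 5.5, 5 mM DTT, 0.001% Triton X-100. Reaction started with 10 μM Z-Phe-Arg-AMC; rate of AMC fluorescence increase read at ex 355/em 460 nm. IC50 from curve fitting; DMSO-only wells as positive control.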

Series [5] can be described thus: Inhibition of recombinant Trypanosoma brucei cathepsin B after 5 mins by spectrofluorimetric analysis. The procedure, abridged: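 Recombinant TbCatB at 258 nM in 100 mM sodium acetate pH 5.5, 5 mM DTT, 0.001% Triton X-100, preincubated with compound in DMSO for 5 min at room temperature. Z-Phe-Arg-AMC 10 μM added to start. Rate of fluorescence rise read at ex 355/em 460 nm; DMSO control wells; IC50 from curve fitting.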

Series [6] relates to Trypanosoma cruzi. Description: Antitrypanosomal activity against Trypanosoma cruzi Y trypomastigotes infected in mouse J774 cells at 1 uM after 27 days medium replaced every 48 hrs. Format: functional, organism-based. The procedure, abridged:
as §1

The test system of the next series is J774. Nature of the series: Cytotoxicity against mouse J774 cells at 10 uM. Format: cell-based. The note with it: j774, 10 µM. The procedure, abridged: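 Irradiated (1000 rad) J774 macrophages plated overnight and infected 2 h with Y strain T. cruzi trypomastigotes. After parasite removal, cultured in RPMI-1640 with compound (n = 3), medium changed every 48 h, for 27 days. Toxicity to host cells (granulation, detachment, death) scored daily by phase-contrast microscopy at 400×.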

For series [7], the system named is Trypanosoma cruzi. Nature of the series: Antitrypanosomal activity against Trypanosoma cruzi Y trypomastigotes infected in mouse J774 cells at 5 uM after 27 days medium replaced every 48 hrs. Format: functional, organism-based. Summed up: as §1

T1 sequence (P25779 whole entry): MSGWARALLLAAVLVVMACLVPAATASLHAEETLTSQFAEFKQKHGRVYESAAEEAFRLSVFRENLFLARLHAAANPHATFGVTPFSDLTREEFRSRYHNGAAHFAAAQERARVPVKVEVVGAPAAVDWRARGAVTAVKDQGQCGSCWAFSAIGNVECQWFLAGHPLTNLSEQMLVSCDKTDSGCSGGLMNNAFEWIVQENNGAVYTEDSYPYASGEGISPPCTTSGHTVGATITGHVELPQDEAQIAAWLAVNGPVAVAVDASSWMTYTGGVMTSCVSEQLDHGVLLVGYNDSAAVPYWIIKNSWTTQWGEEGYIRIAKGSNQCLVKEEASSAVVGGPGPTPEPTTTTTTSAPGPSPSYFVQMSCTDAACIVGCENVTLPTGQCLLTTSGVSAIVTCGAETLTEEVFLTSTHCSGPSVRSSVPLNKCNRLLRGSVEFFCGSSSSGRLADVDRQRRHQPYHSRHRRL

The IC50 is the concentration that gives 50% inhibition. On to `CCNc1nc(C#N)nc(Nc2ccccc2)n1`, for which the IC50 at Cruzipain [1] (read-out: IC50) stood at 710 nM.

With `CCn1cnc2c(Nc3cccc(Cl)c3)nc(C#N)nc21`, in the series with Trypanosoma cruzi [2], the outcome was inactive. The IC50 is 18 nM at Cruzipain [1] (read-out: IC50), 0.4 nM at Cruzipain [3], 10 nM in series [4] and > 100000 nM in series [5].

As to `N#Cc1nc(Nc2ccccc2)nc(NC2CCCC2)n1`, on Cruzipain [1] (read-out: IC50), the IC50 worked out at 710 nM.

Take `N#Cc1nc(Nc2ccc(Br)cc2)nc(NC2CCCC2)n1`: the IC50 was 1120 nM on Cruzipain [1] (read-out: IC50), 60 nM at Cruzipain [3], 100 nM in series [4] and > 10000 nM in series [5].

Turning to `N#Cc1nc(Nc2ccccc2)nc(NC2CCCCC2)n1`, the IC50 at Cruzipain [1] (read-out: IC50) was found to be 1410 nM.

`CNc1nc(C#N)nc(Nc2ccccc2)n1`: the IC50 at Cruzipain [1] (read-out: IC50) stood at 1260 nM.

Consider `N#Cc1nc(NCC(F)F)c2ncn(-c3cc(F)cc(F)c3)c2n1`, for which the concentration for half-maximal inhibition (IC50) on Cruzipain [1] (read-out: IC50) was 50 nM.

On to `CCCCNc1nc(C#N)nc(Nc2ccccc2)n1`, for which the IC50 on Cruzipain [1] (read-out: IC50) was 890 nM.

Regarding `N#Cc1nc(Nc2cccc(F)c2)nc(NC2CCCC2)n1`, the IC50 on Cruzipain [1] (read-out: IC50) is 79 nM; at Cruzipain [3], 10 nM; in series [4], 20 nM; in series [5], > 1000 nM.

For the molecule `N#Cc1nc(Nc2cccc(C(F)(F)F)c2)nc(NC2CCCC2)n1`, the IC50 result against Cruzipain [1] is “Not Active”; at Cruzipain [3] it was 40 nM; in series [4], 70 nM; in series [5], > 10000 nM. Also, the result in the series on Trypanosoma cruzi [6] and in the series with Trypanosoma cruzi [7] was inactive. Besides, the Activity result in the series on J774 is given as “Toxic”.

Turning to `N#Cc1nc(NCCCCO)nc(Nc2ccccc2)n1`, on Cruzipain [1] (read-out: IC50), the 50% inhibitory concentration (IC50) is 890 nM.

On to `N#Cc1nc(Nc2cccc(Cl)c2)c2ncn(C3CCCC3)c2n1`, for which, in the series on Trypanosoma cruzi [2], the result was inactive. Moreover, the IC50 is 40 nM on Cruzipain [1] (read-out: IC50), 0.3 nM on Cruzipain [3], < 6 nM in series [4] and > 10000 nM in series [5].

As to `CCCNc1nc(C#N)nc(Nc2ccccc2)n1`, the half-inhibitory concentration (IC50) at Cruzipain [1] (read-out: IC50) worked out at 790 nM.

Consider `N#Cc1nc(NCC(F)F)nc(Nc2cc(F)cc(F)c2)n1`, for which the IC50 at Cruzipain [1] (read-out: IC50) is 25 nM; at Cruzipain [3], 1 nM; in series [4], < 6 nM; in series [5], 1000 nM.
